Rpn11 inh = Rpn11 (human) deubiquitinase inhibition; O00487; human 26S proteasome, Ub4-pepOG fluorescence polarization; 20S core pre-blocked with epoxomicin; inhibition, % at 20 µM; actives 0.59% (n = 360,000);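 active = inhibition at 20 µM, scaled to each plate's controls, above about 33%, limit read from the data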
IDE cell inh = inhibitors of human insulin-degrading enzyme in cells; P14735; HEK cells, FAbetaB cleavage, fluorescence polarization; inhibition, % at 5.59 µM; actives 0.41% (n = 320,000); AID 434962;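 active = percent inhibition above the average of all tested compounds plus 3 SD, set per screening campaign, cut at about 16% in these data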;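 also: IDE supplied by intact live HEK cells; FP after avidin binding of uncleaved biotin substrate so inhibition keeps polarization high; 0% = DMSO wells and 100% = 60 µM reference IDE inhibitor Ii1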
IDE act = IDE (human) activation, cell-based; P14735; actives 0.073% (n = 340,000); AID 493087; activation, % at 5.96 µM; HEK cells, FAbeta-B cleavage, fluorescence polarization; 0% vehicle, 100% cell-free pure enzyme wells;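 active = activation above the mean of all tested compounds plus 3 SD, set per screening campaign, cut at about 17% in these data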
TPT1 inhibitor = C. albicans TPT1 enzyme inhibition; recombinant caTPT1, FP RNA substrate dephosphorylation; actives 0.81% (n = 300,000); inhibition, % at 5 µM;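 active = inhibition above the mean of all tested compounds plus 3 SD, set per screening campaign, cut at about 24% in these data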;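 also: plate controls were DMSO alone for no effect and ferristatin control at 100 nM for full effect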
HNF4A DNA FP = change in binding of human HNF4 alpha to DNA; P41235; HNF4a-FITC DNA binding, fluorescence polarization, 1 h; actives 0.3% (n = 360,000); AID 1224865; activity change, % at 10 µM; in the data active = activity change above about 30%, passing the limit was not always enough
CSN inh = blocks human CSN-mediated cullin deneddylation; Purified CSN, SCF-Nedd8-OG deneddylation, fluorescence polarization; inhibition, % at 12.5 µM; actives 0.38% (n = 360,000); AID 651999;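 active = pattern-corrected inhibition above about 35%, with an unprinted fluorescence ratio check between 0.5 and 1.5, limit read from the data, passing the limit was not always enough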;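 also: 0% = enzyme with substrate and 100% = substrate without enzyme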
Target sequence (Q92905 whole entry, looked up, one chain of several): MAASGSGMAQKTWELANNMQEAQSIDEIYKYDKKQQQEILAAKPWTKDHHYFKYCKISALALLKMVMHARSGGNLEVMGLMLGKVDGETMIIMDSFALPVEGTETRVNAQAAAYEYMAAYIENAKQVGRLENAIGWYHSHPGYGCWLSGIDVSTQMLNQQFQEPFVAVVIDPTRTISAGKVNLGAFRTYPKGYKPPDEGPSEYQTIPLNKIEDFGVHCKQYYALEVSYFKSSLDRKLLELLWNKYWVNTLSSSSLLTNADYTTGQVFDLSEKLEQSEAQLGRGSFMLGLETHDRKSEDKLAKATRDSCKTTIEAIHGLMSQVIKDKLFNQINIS
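Assay system: purified human Csn5 enzyme expressed in HEK293T cells; measure: % inhibition; also added: SCFSkp2-Nedd8OG substrate at 10 nM final; technique: fluorescence polarization; times: reaction 90 min, room temperature; medium: Tris buffer pH 7.5, NaCl, DTT, Tween-20, trehalose, ovalbumin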
Rpn11 confirm = Rpn11 inhibition confirmation, single concentration | actives 29% (n = 1,900) | purified human 26S proteasome, Ub4-pepOG fluorescence polarization; proteasome pretreated with epoxomicin | shares compounds with Rpn11 inh | inhibition, % at 20 µM
MMP-2 counter = counter-screen for RPN11 inhibitors: inhibition of human MMP-2. inhibition, % at 20 µM. recombinant MMP-2, FRET peptide cleavage fluorescence. shares compounds with Rpn11 inh. actives 4% (n = 1,900). AID 602330;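 also: human MMP-2 activated beforehand with APMA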
Thrombin FP = blocks bovine thrombin, flagging nonselective RPN11 hits; bovine thrombin cleavage of Ub4-pepOG, fluorescence polarization; actives 13% (n = 1,900); inhibition, % at 20 µM; shares compounds with Rpn11 inh;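 active = mean inhibition at least 40% at 20 µM, or signal 3 deviations below plate average, so some actives read negative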;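 also: plate controls were thrombin with DMSO for no effect and buffer wells lacking thrombin for full effect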
Starred values were filed as active, the others as inactive. In the library only some 1.7% were active in any assay of this set; here they are far more common. Rule as the data show it, unless noted: active = inhibition above about 40%; inactive = the rest.

Screening Cn1nc([N+](=O)[O-])nc1Sc1cccc2cccnc12 returned Rpn11 inh 46*, IDE cell inh 0, IDE act -5, TPT1 inhibitor -2, HNF4A DNA FP -5, CSN inh 0, Rpn11 confirm 8, MMP-2 counter -33 and Thrombin FP -11.
CCCCN(C)CCNC(=O)c1cc2c(-c3cccc(OC)c3)nn(C)c2s1 was read as Rpn11 inh -8, IDE cell inh -3, IDE act -1, TPT1 inhibitor 0, HNF4A DNA FP -2 and CSN inh 4.
`Cn1cnnc1SCC(=O)Nc1ccc2nc(SCc3ccccc3)sc2c1` gave Rpn11 inh 64*, IDE cell inh 1, IDE act 0, TPT1 inhibitor 0, HNF4A DNA FP 1, CSN inh 2, Rpn11 confirm -7, MMP-2 counter -8 and Thrombin FP -6.
Screening CC1(C(=O)NS(=O)(=O)c2ccc(C#N)cc2)CCN1C(=O)Cc1ccc(Cl)cc1Cl (stereo not given) returned Rpn11 inh -13, HNF4A DNA FP 1 and CSN inh -2.
C[C@H](CO)N1C[C@H](C)[C@H](CN(C)C(=O)NC2CCCCC2)Oc2cc(-c3cccnc3)ccc2S1(=O)=O was read as Rpn11 inh 0, HNF4A DNA FP -1 and CSN inh 1.
For O=c1cc(-c2ccccc2)oc2c1CCCC2 the results were Rpn11 inh 2, HNF4A DNA FP 1 and CSN inh 0.
`Cc1cccc(NC(=O)CSCC(=O)Nc2ccc(S(=O)(=O)N3CCCC3)cc2)c1` gave Rpn11 inh -3, IDE cell inh 0, IDE act 1, TPT1 inhibitor 0, HNF4A DNA FP 3 and CSN inh 0.
For O=C(CCCN1C(=O)/C(=C\c2ccco2)SC1=S)Nc1ccc2ccccc2c1 the results were Rpn11 inh 34, IDE cell inh 1, IDE act -8, TPT1 inhibitor 19, HNF4A DNA FP 11 and CSN inh 19.
Screening CCC(C)Sc1ccc([C@@H]2[C@H]3C(=O)N(CC)C(=O)[C@H]3[C@]3(C(=O)OC)CCCCN23)cc1 (stereo not given in full) returned Rpn11 inh 50*, IDE cell inh 0, IDE act 5, TPT1 inhibitor 14, HNF4A DNA FP 18, CSN inh 7, Rpn11 confirm 105*, MMP-2 counter 0 and Thrombin FP 69*.
Cc1ccccc1NC(=O)c1cc(C(=O)c2cc(Cl)ccc2O)cn(-c2ccccc2C)c1=O was read as Rpn11 inh 47*, IDE cell inh 5, IDE act 5, TPT1 inhibitor 12, HNF4A DNA FP 7, CSN inh 0, Rpn11 confirm 11, MMP-2 counter -79 and Thrombin FP -17.
`CCOC(=O)c1ccc(-n2cccc2/C=C2\NC(=O)NC2=O)cc1` gave Rpn11 inh 46*, IDE cell inh 6, IDE act -5, HNF4A DNA FP 4, CSN inh -3, Rpn11 confirm 4, MMP-2 counter -73 and Thrombin FP -14.
Oc1ccc(/C=N/Nc2ccnc3cc(Cl)ccc23)cc1O was read as Rpn11 inh -5, IDE cell inh 2, IDE act -9, TPT1 inhibitor 2, HNF4A DNA FP -3 and CSN inh 3.
Screening O=C(NCc1ccc(F)cc1)OC1CC2CC1[C@H]1CCCCN1C2=O (stereo not given in full) returned HNF4A DNA FP -4 and CSN inh -5.
For O=C1N(Cc2cccc(Cl)c2)C[C@@H]2C[C@@H](c3cccc4cccnc34)N3CCC[C@@]123 the results were Rpn11 inh 65*, IDE cell inh 2, IDE act 2, TPT1 inhibitor 8, HNF4A DNA FP 3, CSN inh 16, Rpn11 confirm 4, MMP-2 counter -30 and Thrombin FP 6.
For CCOC(=O)Cn1c(=NC(=O)c2ccc([N+](=O)[O-])s2)sc2ccccc21 the results were Rpn11 inh 44*, IDE cell inh -2, IDE act -2, TPT1 inhibitor 2, HNF4A DNA FP 26, CSN inh -3, Rpn11 confirm -5, MMP-2 counter -39 and Thrombin FP -75.
For O=C1N(Cc2cccc(Cl)c2)C[C@@H]2C[C@@H](c3cccc4ncccc34)N3CCC[C@@]123 the results were Rpn11 inh -1, IDE cell inh 13, IDE act -3, TPT1 inhibitor 0, HNF4A DNA FP 0 and CSN inh -3.
Cc1cccc(OCC(=O)NNC(=O)c2cc(S(=O)(=O)N(C)C)ccc2N2CCCC2)c1 was read as Rpn11 inh 42*, IDE cell inh -7, IDE act 6, HNF4A DNA FP 1, CSN inh 0, Rpn11 confirm 34, MMP-2 counter -11 and Thrombin FP -4.
COc1ccc2[nH]c3c(N4CCN(Cc5ccc6c(c5)OCO6)CC4)ncnc3c2c1 was read as Rpn11 inh -4, IDE cell inh 15, IDE act -2, TPT1 inhibitor 3, HNF4A DNA FP -2 and CSN inh -3.
For O=c1[nH]c(CN2CCN(S(=O)(=O)c3ccccc3C(F)(F)F)CC2)nc2sc3c(c12)CCCC3 the results were Rpn11 inh 71*, IDE cell inh 10, IDE act 0, TPT1 inhibitor 5, HNF4A DNA FP 4, CSN inh 3, Rpn11 confirm 14, MMP-2 counter 1 and Thrombin FP -7.
Screening Cc1cccc2cc(C#N)c(SCC(=O)Nc3ccccc3N3CCOCC3)nc12 returned Rpn11 inh 36*, IDE cell inh -2, IDE act 3, TPT1 inhibitor 10, HNF4A DNA FP 3, CSN inh 6, Rpn11 confirm 14, MMP-2 counter -44 and Thrombin FP -20.
`CCNC(=O)C1(C)CCN(Cc2csc(-c3ccccc3)n2)C1` (stereo not given) gave Rpn11 inh -1, HNF4A DNA FP -4 and CSN inh 0.
O=C(Cn1c2ccccc2c(=O)c2ccccc21)N/N=C/c1cc([N+](=O)[O-])ccc1N1CCCCC1 was read as Rpn11 inh 59*, IDE cell inh -2, IDE act 2, TPT1 inhibitor 3, HNF4A DNA FP 13, CSN inh 3, Rpn11 confirm 18, MMP-2 counter -10 and Thrombin FP 17.
Screening COC(=O)[C@@]12C[C@@H](CC(=O)NCCC(C)C)C(=O)N(Cc3ccccc3)C1=CCC(C)(C)C2 returned HNF4A DNA FP 4 and CSN inh -1.
